Key:
[1] = biological target: Mitogen-activated protein kinase 8 (Homo sapiens, UniProt P45983); test: Inhibition of JNK1 Lys2 labeling site in human Huh-7 cell lysate at 1 uM by KiNativ Profiling analysis relative to control; type: subcellular
[2] = biological target: DNA-PK/Ku70/Ku85 (Homo sapiens) (UniProt P78527+P12956+P13010); test: Inhibition of DNAPK ATP labeling site harbouring GHDEREHPFLVKGGEDLR in human A-375 cells at 0.5 uM by KiNativ Profiling analysis relative to control; type: cell-based
Summary of the method: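 Live A375 melanoma cells were treated with compound at 0.5 or 5 μM, then lysed. Lysates were labeled with a lysine-reactive ATP or ADP-biotin probe. The read-out was protection of each kinase probe-labeling site from labeling, relative to control.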

[3] = biological target: T1, Serine/threonine-protein kinase Chk1 (Homo sapiens) (UniProt O14757); test: Inhibition of CHK1 Lys2 labeling site harbouring DIKPENLLLDER in human A-375 cells at 5 uM by KiNativ Profiling analysis relative to control; type: cell-based
T1 sequence (whole entry): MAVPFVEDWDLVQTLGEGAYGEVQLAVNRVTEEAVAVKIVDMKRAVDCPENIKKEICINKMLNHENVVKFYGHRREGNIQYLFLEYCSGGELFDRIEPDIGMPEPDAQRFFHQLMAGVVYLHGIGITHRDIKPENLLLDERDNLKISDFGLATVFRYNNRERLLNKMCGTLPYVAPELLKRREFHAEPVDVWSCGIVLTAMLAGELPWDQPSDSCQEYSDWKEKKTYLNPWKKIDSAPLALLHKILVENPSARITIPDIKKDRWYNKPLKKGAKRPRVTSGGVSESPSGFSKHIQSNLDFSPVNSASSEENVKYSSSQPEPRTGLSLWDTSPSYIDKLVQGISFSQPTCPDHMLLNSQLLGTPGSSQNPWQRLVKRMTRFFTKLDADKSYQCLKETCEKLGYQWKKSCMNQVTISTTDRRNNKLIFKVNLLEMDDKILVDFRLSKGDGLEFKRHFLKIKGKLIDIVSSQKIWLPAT
Summary of the method: (§1)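 Live A375 melanoma cells were treated with compound at 5 or 0.5 μM. The cells were then lysed, and the lysates were labeled with a lysine-reactive ATP or ADP-biotin acyl probe (KiNativ). Inhibition is the compound's protection of each kinase labeling-site peptide from probe labeling, relative to untreated control.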

[4] = biological target: Cyclin-dependent kinase 8 (Homo sapiens) (UniProt P49336); test: Inhibition of CDK8 Lys2 labeling site in human A-375 cells at 5 uM by KiNativ Profiling analysis relative to control; type: cell-based; summary of the method: as §1
Cyclin-dependent kinase 8 (Homo sapiens), sequence (P49336 whole entry): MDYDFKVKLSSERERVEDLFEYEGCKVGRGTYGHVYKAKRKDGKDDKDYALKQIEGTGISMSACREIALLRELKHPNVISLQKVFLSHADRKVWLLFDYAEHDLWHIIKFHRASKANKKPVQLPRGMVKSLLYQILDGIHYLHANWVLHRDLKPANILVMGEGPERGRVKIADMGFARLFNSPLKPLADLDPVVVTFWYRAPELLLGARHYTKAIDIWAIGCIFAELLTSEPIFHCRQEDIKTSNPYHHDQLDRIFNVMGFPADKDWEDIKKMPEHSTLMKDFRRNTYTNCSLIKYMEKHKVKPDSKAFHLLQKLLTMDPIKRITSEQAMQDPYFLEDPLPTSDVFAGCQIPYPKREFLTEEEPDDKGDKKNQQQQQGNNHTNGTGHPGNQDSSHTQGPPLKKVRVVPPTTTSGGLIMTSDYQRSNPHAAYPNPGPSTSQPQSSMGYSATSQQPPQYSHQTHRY

[5] = biological target: Mitogen-activated protein kinase kinase kinase kinase 4 (Homo sapiens, UniProt O95819); test: Inhibition of ZC1/HGK Lys1 labeling site in human A-375 cells at 0.5 uM by KiNativ Profiling analysis relative to control; type: cell-based
Mitogen-activated protein kinase kinase kinase kinase 4, sequence (O95819 2-1239 limits assumed): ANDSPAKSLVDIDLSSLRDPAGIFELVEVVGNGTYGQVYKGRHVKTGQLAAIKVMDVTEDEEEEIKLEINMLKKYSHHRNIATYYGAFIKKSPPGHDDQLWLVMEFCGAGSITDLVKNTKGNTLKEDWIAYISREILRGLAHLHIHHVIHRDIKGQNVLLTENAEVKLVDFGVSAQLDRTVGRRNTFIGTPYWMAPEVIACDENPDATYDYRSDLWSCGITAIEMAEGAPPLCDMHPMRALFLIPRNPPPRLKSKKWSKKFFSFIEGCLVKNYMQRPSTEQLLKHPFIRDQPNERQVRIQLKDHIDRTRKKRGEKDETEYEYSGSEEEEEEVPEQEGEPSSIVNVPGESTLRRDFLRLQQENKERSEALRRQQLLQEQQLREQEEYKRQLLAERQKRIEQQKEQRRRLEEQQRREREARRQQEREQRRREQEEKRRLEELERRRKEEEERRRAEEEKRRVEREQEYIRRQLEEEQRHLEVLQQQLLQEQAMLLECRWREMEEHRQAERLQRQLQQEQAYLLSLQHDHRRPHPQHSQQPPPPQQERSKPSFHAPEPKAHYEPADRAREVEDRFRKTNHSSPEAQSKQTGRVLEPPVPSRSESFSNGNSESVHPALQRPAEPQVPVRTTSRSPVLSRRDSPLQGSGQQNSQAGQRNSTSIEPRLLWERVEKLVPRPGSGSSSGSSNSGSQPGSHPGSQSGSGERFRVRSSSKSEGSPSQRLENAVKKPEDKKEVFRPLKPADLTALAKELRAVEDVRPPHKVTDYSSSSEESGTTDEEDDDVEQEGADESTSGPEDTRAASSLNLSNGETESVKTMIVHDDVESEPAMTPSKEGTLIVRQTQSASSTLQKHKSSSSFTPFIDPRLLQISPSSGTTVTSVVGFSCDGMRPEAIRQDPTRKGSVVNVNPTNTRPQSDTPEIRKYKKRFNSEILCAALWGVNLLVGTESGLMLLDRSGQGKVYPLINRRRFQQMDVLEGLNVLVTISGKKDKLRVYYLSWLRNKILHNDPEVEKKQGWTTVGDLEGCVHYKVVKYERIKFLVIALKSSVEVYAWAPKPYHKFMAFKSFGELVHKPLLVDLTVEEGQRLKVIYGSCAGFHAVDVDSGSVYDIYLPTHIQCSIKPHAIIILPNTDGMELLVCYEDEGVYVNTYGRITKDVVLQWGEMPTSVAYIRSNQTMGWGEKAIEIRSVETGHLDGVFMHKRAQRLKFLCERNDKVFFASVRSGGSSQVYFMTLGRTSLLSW

[6] = biological target: Calcium/calmodulin-dependent protein kinase type 1 (Homo sapiens) (UniProt Q14012); test: Inhibition of CaMK1alpha Lys1 labeling site harbouring LVAIKCIAK in human A-375 cells at 5 uM by KiNativ Profiling analysis relative to control; type: cell-based
Calcium/calmodulin-dependent protein kinase type 1 (Homo sapiens), sequence (Q14012 whole entry, looked up): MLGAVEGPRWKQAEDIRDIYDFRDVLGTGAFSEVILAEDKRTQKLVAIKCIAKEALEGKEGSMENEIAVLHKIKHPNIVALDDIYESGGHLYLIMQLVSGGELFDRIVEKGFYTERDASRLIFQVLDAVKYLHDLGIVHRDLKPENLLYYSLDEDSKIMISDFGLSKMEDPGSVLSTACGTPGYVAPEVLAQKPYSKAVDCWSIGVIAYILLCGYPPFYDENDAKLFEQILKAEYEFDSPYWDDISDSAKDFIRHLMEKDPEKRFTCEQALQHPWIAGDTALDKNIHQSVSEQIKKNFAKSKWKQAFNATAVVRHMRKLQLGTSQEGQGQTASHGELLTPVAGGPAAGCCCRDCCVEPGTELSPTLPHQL
Summary of the method: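 Intact A375 melanoma cells were treated with compound at 5 or 0.5 μM, then lysed. Lysate kinases were labeled with a lysine-reactive ATP or ADP-biotin probe (KiNativ). Inhibition is read as protection of each kinase labeling site from probe labeling.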

[7] = biological target: Mitogen-activated protein kinase kinase kinase 11 (Homo sapiens) (UniProt Q16584); test: Inhibition of MLK3 Lys2 labeling site in human A-375 cells at 0.5 uM by KiNativ Profiling analysis relative to control; type: cell-based
Mitogen-activated protein kinase kinase kinase 11 (Homo sapiens), sequence (Q16584 whole entry, looked up): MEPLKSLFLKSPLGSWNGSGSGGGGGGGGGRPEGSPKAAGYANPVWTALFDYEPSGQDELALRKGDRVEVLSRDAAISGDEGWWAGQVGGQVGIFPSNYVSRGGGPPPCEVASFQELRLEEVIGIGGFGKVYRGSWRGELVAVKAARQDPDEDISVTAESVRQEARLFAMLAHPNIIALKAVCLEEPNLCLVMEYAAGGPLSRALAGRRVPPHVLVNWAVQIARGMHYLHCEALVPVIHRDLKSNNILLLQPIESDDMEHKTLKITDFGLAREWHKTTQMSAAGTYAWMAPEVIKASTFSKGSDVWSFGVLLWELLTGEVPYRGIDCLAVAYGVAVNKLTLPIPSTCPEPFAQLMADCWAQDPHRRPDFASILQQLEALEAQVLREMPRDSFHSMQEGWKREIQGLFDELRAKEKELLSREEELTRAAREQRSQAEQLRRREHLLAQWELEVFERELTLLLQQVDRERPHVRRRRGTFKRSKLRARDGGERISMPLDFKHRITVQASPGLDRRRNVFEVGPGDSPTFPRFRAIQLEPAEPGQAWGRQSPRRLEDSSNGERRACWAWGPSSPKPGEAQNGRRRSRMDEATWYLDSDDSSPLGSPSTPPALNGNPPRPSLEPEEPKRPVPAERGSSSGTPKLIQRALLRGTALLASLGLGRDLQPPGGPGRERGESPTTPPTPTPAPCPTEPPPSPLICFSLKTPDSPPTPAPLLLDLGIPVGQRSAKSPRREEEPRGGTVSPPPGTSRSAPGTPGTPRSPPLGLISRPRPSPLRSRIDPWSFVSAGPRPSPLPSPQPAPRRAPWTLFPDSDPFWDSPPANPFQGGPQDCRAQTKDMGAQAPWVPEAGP

[8] = biological target: T2, Inhibitor of nuclear factor kappa-B kinase subunit alpha (Homo sapiens) (UniProt O15111); test: Inhibition of IKKa Lys2 labeling site in human A-375 cells at 0.5 uM by KiNativ Profiling analysis relative to control; type: cell-based
T2 sequence (whole entry): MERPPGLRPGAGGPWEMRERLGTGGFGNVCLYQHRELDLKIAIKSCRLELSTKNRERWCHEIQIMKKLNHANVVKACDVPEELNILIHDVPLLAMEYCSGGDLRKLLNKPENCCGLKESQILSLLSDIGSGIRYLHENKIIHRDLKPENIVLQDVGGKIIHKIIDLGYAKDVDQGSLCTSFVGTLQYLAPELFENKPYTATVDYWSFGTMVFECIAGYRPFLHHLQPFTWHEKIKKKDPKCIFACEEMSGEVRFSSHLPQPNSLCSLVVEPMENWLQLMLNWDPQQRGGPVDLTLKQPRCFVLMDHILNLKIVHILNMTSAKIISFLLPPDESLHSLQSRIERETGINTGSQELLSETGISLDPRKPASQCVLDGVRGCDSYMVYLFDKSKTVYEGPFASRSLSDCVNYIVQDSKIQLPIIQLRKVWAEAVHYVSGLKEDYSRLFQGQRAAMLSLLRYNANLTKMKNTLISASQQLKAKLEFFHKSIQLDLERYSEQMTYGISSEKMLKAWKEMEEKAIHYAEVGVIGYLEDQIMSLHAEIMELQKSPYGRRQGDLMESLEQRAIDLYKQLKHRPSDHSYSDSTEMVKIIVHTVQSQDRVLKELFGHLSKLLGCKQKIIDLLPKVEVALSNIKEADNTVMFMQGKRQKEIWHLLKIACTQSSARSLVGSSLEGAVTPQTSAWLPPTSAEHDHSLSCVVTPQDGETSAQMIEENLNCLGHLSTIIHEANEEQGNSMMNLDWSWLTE

[9] = biological target: T3, Interleukin-1 receptor-associated kinase 4 (Homo sapiens) (UniProt Q9NWZ3); test: Inhibition of IRAK4 Lys2 labeling site in human A-375 cells at 5 uM by KiNativ Profiling analysis relative to control; type: cell-based
T3 sequence (whole entry): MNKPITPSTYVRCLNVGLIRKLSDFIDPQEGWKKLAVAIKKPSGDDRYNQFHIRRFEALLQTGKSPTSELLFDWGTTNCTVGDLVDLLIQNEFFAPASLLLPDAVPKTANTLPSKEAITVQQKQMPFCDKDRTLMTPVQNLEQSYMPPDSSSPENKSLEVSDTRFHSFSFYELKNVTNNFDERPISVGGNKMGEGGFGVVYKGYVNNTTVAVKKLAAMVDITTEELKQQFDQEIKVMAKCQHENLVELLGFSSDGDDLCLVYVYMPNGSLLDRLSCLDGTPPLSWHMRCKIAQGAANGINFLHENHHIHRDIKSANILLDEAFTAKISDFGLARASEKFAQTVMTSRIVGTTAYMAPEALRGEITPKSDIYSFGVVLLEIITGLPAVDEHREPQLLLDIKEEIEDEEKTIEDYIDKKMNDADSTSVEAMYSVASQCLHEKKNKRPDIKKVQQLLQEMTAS
Summary of the method: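 Live A375 melanoma cells were treated with compound at 5 or 0.5 μM, then lysed. Lysates were labeled with a lysine-reactive ATP or ADP-biotin probe. Read-out was the compound's protection of kinase labeling sites from probe labeling (KiNativ).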

[10] = biological target: Activated CDC42 kinase 1 (Homo sapiens) (UniProt Q07912); test: Inhibition of ACK Lys1 labeling site in human A-375 cells at 0.05 uM by KiNativ Profiling analysis relative to control; type: cell-based
Activated CDC42 kinase 1 (Homo sapiens), sequence (Q07912 whole entry, looked up): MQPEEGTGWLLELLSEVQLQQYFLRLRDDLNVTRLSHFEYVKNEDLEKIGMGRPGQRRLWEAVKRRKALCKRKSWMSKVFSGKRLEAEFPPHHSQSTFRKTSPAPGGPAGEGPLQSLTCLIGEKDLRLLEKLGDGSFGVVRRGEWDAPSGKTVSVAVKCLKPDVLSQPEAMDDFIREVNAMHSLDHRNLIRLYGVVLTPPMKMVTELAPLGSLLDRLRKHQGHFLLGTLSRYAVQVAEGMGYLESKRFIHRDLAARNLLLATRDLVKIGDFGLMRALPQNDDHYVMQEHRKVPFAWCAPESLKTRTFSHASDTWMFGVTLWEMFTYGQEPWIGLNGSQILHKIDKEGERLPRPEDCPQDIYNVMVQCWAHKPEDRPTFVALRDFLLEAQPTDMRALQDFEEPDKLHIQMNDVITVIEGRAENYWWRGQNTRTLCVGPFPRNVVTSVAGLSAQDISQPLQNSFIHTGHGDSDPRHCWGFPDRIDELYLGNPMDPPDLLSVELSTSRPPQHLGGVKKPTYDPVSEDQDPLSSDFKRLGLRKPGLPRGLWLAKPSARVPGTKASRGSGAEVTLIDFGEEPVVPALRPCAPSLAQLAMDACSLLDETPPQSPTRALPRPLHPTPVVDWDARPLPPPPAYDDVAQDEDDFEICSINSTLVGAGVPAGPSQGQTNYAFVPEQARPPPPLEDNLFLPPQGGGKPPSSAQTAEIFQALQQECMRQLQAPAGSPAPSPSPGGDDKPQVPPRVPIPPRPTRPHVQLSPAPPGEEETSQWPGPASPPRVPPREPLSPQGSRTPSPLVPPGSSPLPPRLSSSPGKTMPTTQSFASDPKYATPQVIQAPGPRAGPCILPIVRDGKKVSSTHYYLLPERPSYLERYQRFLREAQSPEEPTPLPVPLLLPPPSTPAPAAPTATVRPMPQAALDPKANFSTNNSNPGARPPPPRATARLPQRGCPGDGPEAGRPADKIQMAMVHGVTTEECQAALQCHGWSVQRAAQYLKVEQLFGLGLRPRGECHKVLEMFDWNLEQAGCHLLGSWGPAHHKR

Mitogen-activated protein kinase 8, sequence (P45983 whole entry): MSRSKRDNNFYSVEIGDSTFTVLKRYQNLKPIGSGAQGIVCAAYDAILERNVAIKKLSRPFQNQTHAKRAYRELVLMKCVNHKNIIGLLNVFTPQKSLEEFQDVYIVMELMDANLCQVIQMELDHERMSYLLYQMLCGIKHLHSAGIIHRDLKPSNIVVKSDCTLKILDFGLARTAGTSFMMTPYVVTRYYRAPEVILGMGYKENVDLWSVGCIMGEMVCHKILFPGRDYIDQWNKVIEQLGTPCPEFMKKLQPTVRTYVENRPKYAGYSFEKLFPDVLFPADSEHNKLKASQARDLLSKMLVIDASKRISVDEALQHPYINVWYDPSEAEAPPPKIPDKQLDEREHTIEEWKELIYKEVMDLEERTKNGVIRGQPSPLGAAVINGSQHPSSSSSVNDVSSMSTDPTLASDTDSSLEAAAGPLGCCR

Structure (SMILES) | inhibition [1] | inhibition [2] | inhibition [3] | inhibition [4] | inhibition [5] | inhibition [6] | inhibition [7] | inhibition [8] | inhibition [9] | inhibition [10]
CNc1cc(Oc2cc(C(=O)Nc3cc(N4CCN(C)CC4)cc(C(F)(F)F)c3)ccc2C)ncn1 | 7% | – | – | – | – | – | – | – | – | –
CCN1CCN(Cc2ccc(NC(=O)c3ccc(C)c(/C=C/c4cnc5[nH]ccc5c4OC)c3)cc2C(F)(F)F)CC1 | – | 9.6% | -4.8% | 16.9% | 26.3% | 31.9% | 10.5% | 13.3% | 34.1% | 34.3%
CNc1cc(Oc2cc(C(=O)Nc3cc(-n4cnc(C)c4)cc(C(F)(F)F)c3)ccc2C)ncn1 | 18.4% | – | – | – | – | – | – | – | – | –
CCN1CCN(Cc2ccc(NC(=O)c3ccc(C)c(Oc4ccnc5[nH]ccc45)c3)cc2C(F)(F)F)CC1 | – | 3.6% | 40.1% | 18% | 75.6% | 91.8% | 0.3% | 33.4% | -0.2% | 15.6%
